The values below come from publication PMC6175428 (Journal of Clinical Pharmacology, 2018).

Like-named read-outs stand apart in the source and are kept apart here.

A short description of data set [1]: Urine bioanalysis / renal clearance of semaglutide and SNAC. Format: in vivo, human. As to conditions: for CLR (renal clearance): SNAC after 10th dose, geometric mean (CV). The essentials:
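Urine was collected before dosing on day 1 and in fractions after the day-10 dose (0–4, 4–8, 16–24 and 24–36 h) and stored at −20°C. 1% Triton X-100 was added at 1 part per 9 parts urine. Semaglutide and SNAC were measured by the plasma LC-MS/MS assays, with ranges corrected by a factor of 1.111. Renal clearance was reported as the geometric mean (CV) per hepatic function group.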

The format of data set [2] is in vivo, human. As to conditions: for CL/F (total apparent clearance): SNAC after 10th dose, geometric mean (CV). Put shortly:
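Adults with hepatic function graded by Child-Pugh took one oral tablet daily for 10 days: 5 mg for 5 days, then 10 mg for 5 days. Each tablet held 300 mg SNAC and was taken with 120 mL water after a ≥6 h fast. Plasma was sampled within 24 h after dosing on days 1 and 10 into K3-EDTA and stored at −20°C. LC-MS/MS used in-line solid-phase preparation and internal-standard peak area ratios, with an LLOQ of 5.00 ng/mL.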

In another data set the test system is plasma protein. The data set can be described thus: Plasma protein binding of SNAC. The data set is classed as in vitro ADME, human. Put shortly: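 Plasma protein binding measured ex vivo by rapid equilibrium dialysis on blood drawn 30 minutes after the day-10 dose. Subjects with normal hepatic function or mild, moderate or severe hepatic impairment received the oral semaglutide/SNAC co-formulation for 10 consecutive days. Food and liquid were withheld for 30 minutes post-dose. The read-out is the fraction of unbound SNAC per subject, summarised as a median per group.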

For data set [3] the following is noted: subcutaneous once-daily liraglutide; cited from earlier work.
Where [4] appears, read: mild hepatic impairment (n = 12).
Setting [5] is: moderate hepatic impairment (n = 12).
The mark [6] stands for this setting: normal hepatic function (n = 24).
The mark [7] stands for this setting: severe hepatic impairment (n = 8).

On to `O=C([O-])CCCCCCCNC(=O)c1ccccc1O.[Na+]` [SNAC, sodium N‐(8‐[2‐hydroxybenzoyl]amino) caprylate], for which the “CLR (renal clearance)” value in data set [1] (setting [4]) is reported as 0.075 (125.3) L/h; in data set [1] (setting [5]), 0.054 (73.98) L/h; in data set [1] (setting [6]) it was 0.076 (109.0) L/h; in data set [1] (setting [7]), 0.111 (88.52) L/h. In addition, the “Estimated mean CLR of SNAC, range across groups” value in data set [1] (range of estimated means with 95%CI across hepatic function groups) was 0.052 [95%CI, 0.036–0.076]–0.096 [95%CI, 0.059–0.157] L/h. Further, the “CL/F (total apparent clearance)” value in data set [2] (setting [4]) is 195.6 (24.2) L/h; in data set [2] (setting [5]), 105.1 (63.1) L/h; in data set [2] (setting [6]), 275.8 (27.9) L/h; in data set [2] (setting [7]), 78.5 (36.4) L/h. Also, the “Median tmax of SNAC” value in data set [2] (across the 4 hepatic function groups) is listed as “approximately 0.5 hours”. Further, the “Accumulation of SNAC” value in data set [2] (day 1 vs day 10 exposure, any hepatic function group) is given as “No accumulation”. The “Median fraction of unbound SNAC” value in the data set with plasma protein (across the hepatic function groups, samples 30 minutes after dosing on day 10) is “less than 1%”. Also, the “Plasma protein binding of SNAC” value in the data set with plasma protein (all subjects across hepatic function groups) is “more than 99%”.
Turning to `CC[C@H](C)[C@H](NC(=O)[C@H](Cc1ccccc1)NC(=O)[C@H](CCC(=O)O)NC(=O)[C@H](CCCCNC(=O)COCCOCCNC(=O)COCCOCCNC(=O)CC[C@H](NC(=O)CCCCCCCCCCCCCCCCC(=O)O)C(=O)O)NC(=O)[C@H](C)NC(=O)[C@H](C)NC(=O)[C@H](CCC(N)=O)NC(=O)CNC(=O)[C@H](CCC(=O)O)NC(=O)[C@H](CC(C)C)NC(=O)[C@H](Cc1ccc(O)cc1)NC(=O)[C@H](CO)NC(=O)[C@H](CO)NC(=O)[C@@H](NC(=O)[C@H](CC(=O)O)NC(=O)[C@H](CO)NC(=O)[C@@H](NC(=O)[C@H](Cc1ccccc1)NC(=O)[C@@H](NC(=O)CNC(=O)[C@H](CCC(=O)O)NC(=O)C(C)(C)NC(=O)[C@@H](N)Cc1cnc[nH]1)[C@@H](C)O)[C@@H](C)O)C(C)C)C(=O)N[C@@H](C)C(=O)N[C@@H](Cc1c[nH]c2ccccc12)C(=O)N[C@@H](CC(C)C)C(=O)N[C@H](C(=O)N[C@@H](CCCNC(=N)N)C(=O)NCC(=O)N[C@@H](CCCNC(=N)N)C(=O)NCC(=O)O)C(C)C` [Semaglutide, reference compound], the “Semaglutide in urine samples” value in data set [1] (subjects with normal hepatic function and all hepatic impairment groups) was “not detected”.
As to liraglutide, the “Drug exposure with impaired liver function” value in data set [3] was “not increased”.
